Assay results: ChEMBL document CHEMBL4706700, “Oxa-adamantyl cannabinoids” (Bioorg Med Chem Lett, 2021)
The source made the active and inactive calls. The rule behind the calls is not given here.

Key:
Cannabinoid receptor 1 [1] = biological target: T1, Cannabinoid receptor 1 (Rattus norvegicus, UniProt P20272); experiment: Displacement of [3H]CP55940 from rat brain CB1 receptor by scintillation counting method; type: tissue-based
Outline: (§1)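 Competition binding with [3H]CP-55,940. Receptor source is rat brain membranes (CB1) or membranes from HEK293 cells expressing mouse or human CB2. Ki from competition curves by nonlinear regression. Ki is the mean of three independent experiments, each in triplicate.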

Cannabinoid receptor 2 [2] = biological target: Cannabinoid receptor 2 (Mus musculus, UniProt P47936); experiment: Displacement of [3H]CP55940 from mouse CB2 receptor expressed in HEK293 cell membrane by scintillation counting method; type: cell membranes; outline: as §1
Chain of Cannabinoid receptor 2 (Mus musculus, UniProt P47936) (P47936 whole entry): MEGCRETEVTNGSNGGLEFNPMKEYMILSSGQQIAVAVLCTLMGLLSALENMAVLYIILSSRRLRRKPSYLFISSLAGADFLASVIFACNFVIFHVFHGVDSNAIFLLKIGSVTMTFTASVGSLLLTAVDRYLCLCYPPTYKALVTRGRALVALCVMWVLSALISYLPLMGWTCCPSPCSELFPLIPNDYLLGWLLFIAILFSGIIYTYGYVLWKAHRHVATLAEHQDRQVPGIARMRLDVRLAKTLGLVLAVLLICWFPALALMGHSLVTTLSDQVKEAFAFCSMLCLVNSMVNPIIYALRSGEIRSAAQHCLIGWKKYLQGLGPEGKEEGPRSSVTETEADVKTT

Cannabinoid receptor 2 [3] = biological target: T2, Cannabinoid receptor 2 (Homo sapiens, UniProt P34972); experiment: Displacement of [3H]CP55940 from human CB2 receptor expressed in HEK293 cell membrane by scintillation counting method; type: cell membranes
T2 sequence (P34972 whole entry): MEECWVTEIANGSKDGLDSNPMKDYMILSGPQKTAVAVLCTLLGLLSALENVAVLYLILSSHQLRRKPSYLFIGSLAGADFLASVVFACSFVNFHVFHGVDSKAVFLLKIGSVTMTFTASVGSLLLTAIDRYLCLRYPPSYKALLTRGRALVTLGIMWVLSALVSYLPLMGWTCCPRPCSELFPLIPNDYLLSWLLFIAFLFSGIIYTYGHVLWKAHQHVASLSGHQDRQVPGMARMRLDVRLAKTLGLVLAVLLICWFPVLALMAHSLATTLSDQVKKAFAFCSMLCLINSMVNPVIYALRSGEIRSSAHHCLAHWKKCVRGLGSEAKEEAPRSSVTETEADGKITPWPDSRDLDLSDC
Outline: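 Receptor source is rat brain membranes (CB1) or membranes from HEK293 cells expressing mouse or human CB2. Ki from competition curves by nonlinear regression. Ki is the mean of three independent experiments, each in triplicate.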

Cannabinoid receptor 1 [4] = biological target: T1, Cannabinoid receptor 1; experiment: Agonist activity at rat […] CB1 receptor assessed as decrease in forskolin-stimulated cAMP level stimulated for 30 mins followed by Eu-cAMP tracer addition and measured after 60 mins; type: functional
Cannabinoid receptor 2 [5] = biological target: T2, Cannabinoid receptor 2; experiment: Agonist activity at human CB2 receptor expressed in HEK293 cells assessed as decrease in forskolin-stimulated cAMP level up to 2.3 uM stimulated for 30 mins followed by Eu-cAMP tracer addition and measured after 60 mins; type: functional, cell-based; details: dose microM <=2.3, time 90.0 min
Outline: (§2)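 cAMP accumulation stimulated by forskolin, in HEK293 cells expressing rCB1 or hCB2. Forskolin-stimulated level set to 100%. EC50 obtained by nonlinear regression. […] Values are the average of two independent experiments, each run in triplicate.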

[6] = biological target: Cannabinoid receptor 1 (Rattus norvegicus) (UniProt P20272); experiment: Agonist activity at rat CB1 receptor expressed in HEK293 cells assessed as inhibition of forskolin-stimulated cAMP level stimulated for 30 mins followed by Eu-cAMP tracer addition and measured after 60 mins relative to control; type: functional, cell-based; details: filed as agonist, time 90.0 min; outline: as §2
Chain of Cannabinoid receptor 1 (Rattus norvegicus) (P20272 whole entry): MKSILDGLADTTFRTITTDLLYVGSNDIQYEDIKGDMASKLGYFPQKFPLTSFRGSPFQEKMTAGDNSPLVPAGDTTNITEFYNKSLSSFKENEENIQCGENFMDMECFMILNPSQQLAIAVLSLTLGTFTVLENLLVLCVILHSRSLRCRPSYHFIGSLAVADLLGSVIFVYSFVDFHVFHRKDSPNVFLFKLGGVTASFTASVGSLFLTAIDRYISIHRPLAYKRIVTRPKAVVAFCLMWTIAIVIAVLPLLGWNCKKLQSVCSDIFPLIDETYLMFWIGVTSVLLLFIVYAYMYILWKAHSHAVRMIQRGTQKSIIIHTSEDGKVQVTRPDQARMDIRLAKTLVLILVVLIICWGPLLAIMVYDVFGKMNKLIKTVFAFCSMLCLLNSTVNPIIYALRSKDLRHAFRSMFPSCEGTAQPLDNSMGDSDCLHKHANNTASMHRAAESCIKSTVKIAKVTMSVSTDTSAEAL

[7] = biological target: Cannabinoid receptor 1 (Rattus norvegicus) (UniProt P20272); experiment: Agonist activity at rat CB1 receptor expressed in HEK293 cells assessed as inhibition of forskolin-stimulated cAMP level stimulated for 30 mins followed by Eu-cAMP tracer addition and measured after 60 mins; type: functional, cell-based; details: filed as agonist, time 90.0 min; outline: as §2
[8] = biological target: Cannabinoid receptor 1 (Rattus norvegicus) (UniProt P20272); experiment: Irreversible binding affinity to rat brain CB1 receptor assessed as inhibition of [3H]CP55940 binding to receptor at 10 fold Ki by saturation curve assay relative to control; type: tissue-based; details: filed as agonist
Outline: (§3)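 Rat brain CB1 or HEK293 hCB2 membranes pretreated with the isothiocyanate ligand, then run in [3H]CP-55,940 saturation binding. Controls were processed in parallel without ligand. Percent covalent labeling = [Bmax(control) − Bmax(ligand)]/Bmax(control). At least two independent experiments in triplicate; mean ± SEM.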

Cannabinoid receptor 2 [9] = biological target: T2, Cannabinoid receptor 2; experiment: Irreversible binding affinity to human CB2 receptor expressed in HEK293 cells assessed as inhibition of [3H]CP55940 binding to receptor at 10 fold Ki by saturation curve assay relative to control; type: cell-based; outline: as §3
[10] = Selectivity ratio of Ki for displacement of [3H]CP55940 from human CB2 receptor expressed in HEK293 cells to Ki for displacement of [3H]CP55940 from mouse CB2 receptor expressed in HEK293 cells; type: cell-based

T1 sequence (P20272 whole entry): as above

Row | Compound | Ki (Cannabinoid receptor 1 [1]) | Ki (Cannabinoid receptor 2 [2]) | Ki (Cannabinoid receptor 2 [3]) | EC50 (Cannabinoid receptor 1 [4]) | Activity (Cannabinoid receptor 2 [5]) | Emax [6] | inhibition [7] | Bmax [8] | Bmax (Cannabinoid receptor 2 [9]) | Ratio Ki [10]
1 | CC1(C)Oc2cc(C34CC5CC(CC(CN=[N+]=[N-])(C5)O3)C4)cc(O)c2[C@@H]2C[C@H](CO)CC[C@H]21 | 2 nM | 0.7 nM | 2.2 nM | 0.9 nM | inactive | 93% | Dose-dependent effect | – | – | –
2 | CCCCCCC(C)(C)c1ccc([C@@H]2C[C@H](O)CC[C@H]2CCCO)c(O)c1 | – | – | – | – | – | – | Dose-dependent effect | – | – | –
3 | CC1(C)Oc2cc(C34CC5CC(CC(C(N)=O)(C5)O3)C4)cc(O)c2[C@@H]2C[C@H](O)CC[C@H]21 | 28.7 nM | 865 nM | 369 nM | – | – | – | – | – | – | –
4 | CC1(C)Oc2cc(C34CC5CC(CC(C(N)=O)(C5)O3)C4)cc(O)c2[C@@H]2C[C@H](CO)CC[C@H]21 | 10.8 nM | 34.9 nM | 91.8 nM | – | – | – | – | – | – | –
5 | CC1(C)Oc2cc(C34CC5CC(CC(CN=C=S)(C5)O3)C4)cc(O)c2[C@@H]2C[C@H](O)CC[C@H]21 | 4.8 nM | 9.5 nM | 3.6 nM | 0.8 nM | inactive | 88% | Dose-dependent effect | 65% | 32% | –
6 | CC1(C)Oc2cc(C34CC5CC(CC(CN=[N+]=[N-])(C5)O3)C4)cc(O)c2[C@@H]2C[C@H](O)CC[C@H]21 | 2.3 nM | 2.7 nM | 3.1 nM | 3.1 nM | inactive | 87% | Dose-dependent effect | – | – | –
7 | CC1(C)Oc2cc(C34CC5CC(CC(C#N)(C5)O3)C4)cc(O)c2[C@@H]2C[C@H](O)CC[C@H]21 | 26.6 nM | 1.6 nM | 31.7 nM | – | – | – | – | – | – | 20
8 | CC1(C)Oc2cc(C34CC5CC(CC(CN=C=S)(C5)O3)C4)cc(O)c2[C@@H]2C[C@H](CO)CC[C@H]21 | 8.4 nM | 6.6 nM | 4.7 nM | 0.9 nM | inactive | 94% | Dose-dependent effect | – | – | –
